# Hits are enriched below; roughly 1% of the tested compounds scored in any of these assays.
# PvdQ inh: P. aeruginosa PvdQ acylase inhibition | purified PvdQ acylase, fluorescence plate reader | actives 0.063% (n = 340,000) | inhibition, % at 10 µM; in the data active = inhibition above about 30%, passing the limit was not always enough;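 also: 0% = vehicle neutral wells and 100% = reference inhibitor wells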
# ERp5 inh: blocks human ERp5 reductase activity on insulin. Q15084. ERp5 insulin aggregation, absorbance 650 nm, 90 min. inhibition, % at 9.99 µM. actives 0.05% (n = 350,000). AID 651711;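 active = mean replicate inhibition above about 25%, with every replicate also reaching it, limit read from the data, passing the limit was not always enough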
# Target sequence (Q15084 whole entry, looked up): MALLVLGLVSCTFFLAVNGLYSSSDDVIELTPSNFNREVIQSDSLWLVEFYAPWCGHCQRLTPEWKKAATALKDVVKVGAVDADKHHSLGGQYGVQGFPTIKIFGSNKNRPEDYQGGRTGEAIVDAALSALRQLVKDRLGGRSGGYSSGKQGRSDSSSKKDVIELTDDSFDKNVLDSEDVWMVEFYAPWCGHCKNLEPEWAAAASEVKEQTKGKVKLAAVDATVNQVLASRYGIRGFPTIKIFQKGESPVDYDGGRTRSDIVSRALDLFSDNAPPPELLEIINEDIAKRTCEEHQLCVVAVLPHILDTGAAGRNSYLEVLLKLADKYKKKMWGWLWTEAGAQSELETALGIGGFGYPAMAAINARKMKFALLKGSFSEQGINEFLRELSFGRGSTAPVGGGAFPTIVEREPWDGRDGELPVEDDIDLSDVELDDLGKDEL
# PglD DTNB: inhibitors of Campylobacter jejuni PglD acetyltransferase. inhibition, % at 12.5 µM. AID 602405. actives 0.098% (n = 360,000). purified PglD enzyme, DTNB colorimetric CoA detection; in the data active = inhibition above about 16%, passing the limit was not always enough
# PDI inh: PDI (human) enzyme inhibition. P07237. PDI insulin aggregation turbidity, A650, 90 min. inhibition, % at 10 µM. actives 0.052% (n = 350,000). AID 588391;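 active = mean inhibition across replicates of 30% or more, whatever share of single replicates reach that level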
# VIM-2 inhibitor: inhibitors of Pseudomonas aeruginosa VIM-2 metallo-beta-lactamase; actives 0.89% (n = 290,000); inhibition, % at 5.6 µM; purified VIM-2, nitrocefin hydrolysis, epi-absorbance fluorescence;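 active = inhibition above the mean of all tested compounds plus 3 SD, cutoff set per screening run, cut at about 7.5% in these data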;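 also: red hydrolysis product quenches plate fluorescence so inhibitors raise well fluorescence; 0% = enzyme with DMSO and 100% = DMSO without enzyme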
# IMP-1 inhibitor: blocks Pseudomonas aeruginosa IMP-1 metallo-beta-lactamase; purified IMP-1, nitrocefin hydrolysis, epi-absorbance fluorescence; inhibition, % at 5.6 µM; actives 0.45% (n = 290,000); AID 1556;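 active = inhibition above the mean plus 3 SD of all compounds in the same screening run, cut at about 4.5% in these data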;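 also: 0% = IMP-1 with DMSO and 100% = DMSO wells lacking enzyme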
#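 assay system = purified recombinant IMP-1 metallo-beta-lactamase enzyme | schedule = 15 min preincubation plus 25 min reaction at 25 °C | signal = Epi-absorbance fluorescence, 480 nm excitation, 530 nm emission | read-out basis = percent inhibition from optical density relative to buffer-blank wells | controls = IMP-1 with DMSO as 0%, enzyme-free DMSO as 100%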
# Numbers without * were called inactive; nt = not tested or not shown.
SMILES,PvdQ inh,ERp5 inh,PglD DTNB,PDI inh,VIM-2 inhibitor,IMP-1 inhibitor
CCOC(=O)c1sc2ncnc(OC)c2c1C,-3,nt,-5,-3,0,-3
CC(C)(c1ccccc1)c1ccc(OCCCNCCO)cc1,-5,nt,1,-2,-2,5.4*
CCN1CCN(C(=O)c2ccc(C(F)(F)F)cc2)CC1,6,-9,nt,0,0,-1
Cc1cc(Nc2ccc3c(c2)OCCO3)c2cc(Cl)ccc2n1,9,nt,nt,0,8.2*,0
N#Cc1cc(C(=O)c2ccccc2O)cn(-c2ccc(Cl)cc2)c1=O,-12,4,-1,0,3,5.4*
Cc1c(-n2cc(C(=O)c3ccccc3O)cc(C#N)c2=O)c(=O)n(-c2ccccc2)n1C,-7,nt,-4,89*,0,-1
COCC(=O)N1C[C@H](C)[C@@H](OC)CN(C)C(=O)c2ccc(NC(=O)c3cc(C)on3)cc2OC[C@@H]1C,nt,-3,nt,nt,nt,nt
COc1ccc(NC(=O)Nc2ccc3c(c2)[C@H]2C[C@H](CC(=O)NCc4ccncc4)O[C@@H](CO)[C@H]2O3)cc1,nt,4,-1,nt,nt,nt
O=C1CS/C(=C\[N+](=O)[O-])N1c1ccccc1,4,nt,-5,-7,1,4.6*
Cc1cc(Br)cc(Br)c1OCC(=O)NNC(=O)CCC(=O)NCc1ccccc1,-25,27*,5,-5,-7,-4
CCc1cc(C(=O)N2CCN(c3ccccc3OC)CC2)sc1C,-2,1,-22,6,0,-6
CCOC(=O)c1sc2nc[nH]c(=O)c2c1C,-1,nt,-10,0,0,5.2*
Cc1noc(C)c1NC(=O)Nc1ccc2c(c1)C(=O)N([C@@H](C)CO)C[C@H](C)[C@@H](CN(C)C(=O)Nc1ccc3c(c1)OCO3)OCCCC[C@H](C)O2,nt,3,1,nt,nt,nt
Cc1ccc(Nc2c(-c3ccccn3)nc3ccc(C)cn23)cc1,-8,1,-1,2,-4,-5
Cc1cccn2c(=O)c3cc(C(=O)N4CCCCC4C)sc3nc12 (stereo unspecified),-11,-3,-3,6,nt,nt
Oc1ccc(/C=N/Nc2ccccc2)cc1,1,-4,-1,-7,-4,0
O=C(NCCCn1ccnc1)C(=O)NCC1OCCN1S(=O)(=O)c1ccccc1 (stereo unspecified),-1,-8,nt,23,5,13*
O=C(C[C@@H]1CC[C@H]2[C@@H](COC[C@H](O)CN2C(=O)Nc2ccc(Cl)cc2)O1)NCCc1ccncc1,nt,2,5,nt,nt,nt
O=C(Nc1ccc(-c2nc3ccc(NC(=O)c4cccs4)cc3[nH]2)cc1)c1cccs1,-1,nt,nt,-1,-5,12*
Cc1c(CC(=O)O)c(=O)oc2c(C)c(OCc3ccccc3Br)ccc12,0,9,0,0,1,6.9*
O=C(O)C1C2C=CC(C2)C1C(=O)NCCCn1ccnc1 (stereo unspecified),-13,nt,-3,2,1,-3
O=C(C[C@H]1C=C[C@@H](NS(=O)(=O)c2ccc(F)cc2)[C@@H](CO)O1)NCc1ccccc1F,nt,-3,nt,nt,nt,nt
O=C1NC(Cc2ccccc2)c2nc3ccccc3c(=O)n2-c2ncccc21 (stereo unspecified),nt,5,-3,1,nt,nt
CCS(=O)(=O)N[C@H]1CC[C@@H](CC(=O)NCc2ccc(F)cc2)O[C@@H]1CO,nt,1,1,nt,nt,nt
N#Cc1cccc2c1-c1ccccc1/C2=N/NC(N)=S,-16,nt,nt,-1,3,-4
SMILES,PvdQ inh,ERp5 inh,PglD DTNB,PDI inh,VIM-2 inhibitor,IMP-1 inhibitor
COc1ccc2nc(C)cc(N/N=C/c3ccc(F)cc3)c2c1,-12,1,-7,5,8.6*,-4
C[C@H](CO)N1C[C@H](C)[C@@H](CN(C)CC2CCOCC2)Oc2ncc(C#Cc3ccncc3)cc2C1=O,nt,-3,-4,nt,nt,nt
C[C@H](CO)N1C[C@H](C)[C@@H](CN(C)C(=O)NC2CCCCC2)Oc2ccc(NC(=O)Nc3ccc4c(c3)OCO4)cc2CC1=O,nt,-2,-2,nt,nt,nt
CCc1c(C)c2ccc(OCC(=O)N(C)C)c(C)c2oc1=O,-17,nt,-6,1,9.8*,-5
C=CC[C@@]1(C(=O)NCC(O)CO)N=C(c2ccc(OCCCO)cc2)O[C@@H]1c1ccccc1 (stereo partly specified),nt,3,2,nt,nt,nt
O=C(Nc1ccc2nc(-c3cccs3)[nH]c2c1)c1cccs1,-8,nt,2,5,-2,-2
O=C(O)C1=C(C(=O)N2CCN(C(=O)c3ccco3)CC2)CCCC1,-8,nt,-7,-7,3,12*
CCN1CCN(C(=O)C2=C(C(=O)O)CCCC2)CC1,-1,nt,-1,11,6,13*
COC1=C(Nc2ccccc2OC)C(=O)c2ccccc2C1=O,4,1,4,0,10.0*,1
Cc1ncc([N+](=O)[O-])n1CCOC(=O)c1cc(Cl)cc(Cl)c1N,-12,nt,nt,14,9.4*,-2
Cc1ccn2c(Nc3ccc4c(c3)OCO4)c(-c3ccccn3)nc2c1,-8,5,3,0,39*,-5
COC(=O)c1ccc(Nc2cc(C)nc3ccccc23)cc1,12,1,0,-3,1,-1
Cc1ccc(C(=O)Nc2ccc(N3CCN(C)CC3)cc2)cc1,-28,4,2,-5,9.7*,-7
O=Cc1coc2c(ccc3ccccc32)c1=O,nt,nt,nt,nt,1,32*
COc1ccc(C2CC(c3ccc(Cl)cc3)n3nc(N)nc3N2)cc1 (stereo unspecified),-5,0,1,nt,-1,5.0*
COc1ccc2c3c([nH]c2c1)[C@@H](CO)N(Cc1ccccc1F)CC31CCN(C(=O)C2CCOCC2)CC1,nt,1,nt,nt,nt,nt
O=C(C[C@@H]1CC[C@@H]2[C@H](COC[C@H](O)CN2C(=O)Nc2cc(Cl)cc(Cl)c2)O1)NCC1CCCCC1,nt,0,1,nt,nt,nt
CCCC#Cc1cnc2c(c1)C(=O)N([C@H](C)CO)C[C@H](C)[C@H](CN(C)C(=O)Nc1ccc(OC)cc1)O2,nt,0,6,nt,nt,nt
O=C(Nc1nccs1)C1CCCN(S(=O)(=O)c2cccnc2)C1 (stereo unspecified),0,-2,-2,nt,0,4.8*
O=C(CSc1c(Cl)cccc1Cl)NC1CCCc2ccccc21 (stereo unspecified),-12,1,8,2,1,8.0*
O=C(c1ccco1)N1CCN(C(=O)N2CCCCC2)CC1,-12,2,nt,1,-1,-4
COc1ccc(Nc2cc(C)nc3ccc(OC)cc23)cc1,8,2,4,-1,11*,-1
O=C(Nc1nccs1)C1CCN(S(=O)(=O)c2cccnc2)CC1,-1,2,5,-6,nt,nt
Cc1ccc(Nc2c(-c3ccccn3)nc3cc(C)ccn23)cc1,6,3,0,8,8.3*,-4
Cn1cc(/C=C2\SC(=O)NC2=S)c2ccccc21,-8,-16,nt,1,4,5.3*
